Source: ChEMBL document CHEMBL1141177, “The novel L- and D-amino acid derivatives of hydroxyurea and hydantoins: synthesis, X-ray crystal structure study, and cytostatic and antiviral activity evaluations” (J Med Chem, 2005)
pIC50: −log10 of the molar value. Values after ≈ are worked out from the molar mass of the structure shown.

Assays:
[1] = test system: MCF7; assay: Inhibition of breast carcinoma cell line (MCF-7) growth; format: functional, cell-based; settings: Homo sapiens
Outline: (§1)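 Monolayers in DMEM with 10% FBS, 2 mM L-glutamine, penicillin/streptomycin, 37 °C, 5% CO2. Cells seeded on day 0, then compounds added in 5- and 10-fold dilutions (10^-8–10^-4 M) for 72 h. MTT read-out at 570 nm. Percent growth calculated relative to time-zero and untreated OD. Quadruplicates in three experiments; IC50 by linear interpolation, highest concentration reported as ">" when not reached.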

[2] = test system: L1210; assay: Inhibition of murine leukemia cells (L1210) growth; format: functional, cell-based; settings: Mus musculus
[3] = test system: WI-38; assay: Inhibition of normal human fibroblast cell line (WI 38) growth; format: functional, cell-based; outline: as §1
[4] = test system: MIA PaCa-2; assay: Inhibition of pancreatic carcinoma cell line (MiaPaCa-2) growth; format: functional, cell-based; settings: Homo sapiens; outline: as §1
[5] = test system: HEp-2; assay: Inhibition of laryngeal carcinoma cell line (Hep-2) growth; format: functional, cell-based; settings: Homo sapiens; outline: as §1
[6] = test system: MOLT-4; assay: Inhibition of human T-lymphocyte cell line (Molt4/C8) growth; format: functional, cell-based
[7] = test system: SW-620; assay: Inhibition of colon carcinoma cell line (SW 620) growth; format: functional, cell-based; settings: Homo sapiens; outline: as §1
[8] = test system: HeLa; assay: Inhibition of cervical carcinoma cell line (HeLa) growth; format: functional, cell-based; settings: Homo sapiens; outline: as §1
[9] = test system: HEL; assay: Minimum cytotoxic concentration of compound that causes alteration of cell morphology in human embryonic lung cells; format: functional
Outline: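 Human embryonic lung (HEL) cells were examined microscopically. MCC is the minimum concentration that causes a detectable alteration of cell morphology.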

[10] = Effective concentration required to reduce plaque formation by AD-169 strain of CMV virus in Human embryonic lung cells; format: functional, cell-based
Outline: (§2)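 Plaque reduction assay in human embryonic lung (HEL) cell cultures, virus input 100 plaque forming units. Viruses: CMV strains AD-169 and Davis, VZV TK+ strain OKA and TK− strain 07/1. EC50 is the concentration that reduces virus plaque formation by 50%.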

[11] = Effective concentration required to reduce plaque formation by Davis strain of CMV virus in Human embryonic lung cells; format: functional, cell-based; outline: as §2
[12] = test system: HEL; assay: Cytotoxic concentration to reduce the 50% cell growth of human embryonic lung cells; format: functional; settings: Homo sapiens, HEL; read-out: CC50
[13] = test system: Human alphaherpesvirus 3; assay: Effective concentration of compound required to reduce plaque formation by OKA strain of thymidine kinase positive VZ virus TK+ in human embryonic lung cells; format: functional, organism-based; settings: Human alphaherpesvirus 3, lung
[14] = test system: Human alphaherpesvirus 3; assay: Reduction of plaque formation by VZV07/1 strain of thymidine kinase(TK-) deficient VZ virus in human embryonic lung cells; format: functional, organism-based; settings: Human alphaherpesvirus 3, lung

Row | SMILES | pIC50 [1] | pIC50 [2] | pIC50 [3] | pIC50 [4] | pIC50 [5] | pIC50 [6] | pIC50 [7] | pIC50 [8] | MCC [9] | EC50 [10] | EC50 [11] | CC50 [12] | EC50 [13] | EC50 [14]
1 | O=C(NO)NC(C(=O)NC(c1ccccc1)c1ccccc1)c1ccccc1 (stereo unspecified) | 4.08 | 4.74 | < 4.00 | 4.50 | 4.08 | 4.41 | 4.20 | 4.38 |  |  |  |  |  | 
2 | O=C1NC(c2ccccc2)C(=O)N1Cc1ccccc1 (stereo unspecified) | 5.48 | < 3.70 | 4.10 | 4.16 | 4.08 | < 3.70 | 4.01 | < 4.00 | 100 µg/mL | 7.6 µg/mL (≈ 28.5 µM) | 4 µg/mL (≈ 15 µM) | 12.5 µg/mL (≈ 46.9 µM) | 15 µg/mL (≈ 56.3 µM) | 11 µg/mL (≈ 41.3 µM)
3 | O=C1NC(c2ccccc2)C(=O)N1C1CCCC1 (stereo unspecified) | 4.66 | < 3.70 | < 4.00 | < 4.00 | < 4.00 | < 3.70 | < 4.00 | < 4.00 | ≥ 20 µg/mL | > 20 µg/mL | > 4 µg/mL | 27.4 µg/mL (≈ 112 µM) | > 4 µg/mL | 9 µg/mL (≈ 36.8 µM)
4 | CCC(C)C(NC(=O)n1nnc2ccccc21)C(=O)NC1CCCCC1 (stereo unspecified) |  |  |  |  |  | 4.01 |  |  |  |  |  |  |  | 
5 | CC(C)C(NC(=O)NO)C(=O)NC1CCCC1 (stereo unspecified) | < 4.00 | < 3.70 | < 4.00 | < 4.00 | 4.48 | < 3.70 | < 4.00 | < 4.00 |  |  |  |  |  | 
6 | CCC(C)C(NC(=O)n1nnc2ccccc21)C(=O)NCc1ccccc1 (stereo unspecified) |  |  |  |  |  | 4.02 |  |  |  |  |  |  |  | 
7 | O=C(NO)NC(Cc1ccccc1)C(=O)NC(c1ccccc1)c1ccccc1 (stereo unspecified) | 4.36 | 4.74 | 4.48 | 4.39 | 4.21 | 4.68 | 4.18 | 4.40 |  |  |  |  |  | 
8 | O=C(NO)NC(Cc1ccccc1)C(=O)NC1CCCC1 (stereo unspecified) | < 4.00 | 3.84 | < 4.00 | < 4.00 | < 4.00 | < 3.70 | < 4.00 | < 4.00 |  |  |  |  |  | 
9 | O=C(C(NC(=O)n1nnc2ccccc21)c1ccccc1)N1CCCCC1 (stereo unspecified) | 4.17 | 4.09 | ≤ 4.00 | ≤ 4.00 | < 4.00 | 4.09 | < 4.00 | < 4.00 | 200 µg/mL | > 80 µg/mL | > 80 µg/mL | 188 µg/mL (≈ 517 µM) | > 80 µg/mL | > 80 µg/mL
10 | CC(C)C(NC(=O)NO)C(=O)NC1CCCCC1 (stereo unspecified) | < 4.00 | < 4.00 | 4.23 | < 4.00 | < 4.00 | < 4.00 | < 4.00 | < 4.00 |  |  |  |  |  | 
11 | O=C(NO)NC(Cc1ccccc1)C(=O)NCc1ccccc1 (stereo unspecified) |  | 4.77 | < 4.00 | < 4.00 | < 4.00 | 4.92 | < 4.00 | < 4.00 |  |  |  |  |  | 
12 | CC(C)C1NC(=O)N(C2CCCC2)C1=O (stereo unspecified) | < 4.00 | < 3.70 | < 4.00 | < 4.00 | 4.01 | < 3.70 | < 4.00 | < 4.00 | > 100 µg/mL | > 100 µg/mL | > 100 µg/mL | > 50 µg/mL | > 84 µg/mL | > 90 µg/mL
13 | O=C(NCC1CCCCC1)C(NC(=O)n1nnc2ccccc21)c1ccccc1 (stereo unspecified) | 4.45 | 4.01 | < 4.00 | 4.14 | 4.16 | 4.14 | < 4.00 | 4.10 | ≥ 16 µg/mL | > 16 µg/mL |  | 43.4 µg/mL (≈ 111 µM) | > 3.2 µg/mL | > 3.2 µg/mL
14 | O=C(NC1CCCC1)C(Cc1ccccc1)NC(=O)n1nnc2ccccc21 (stereo unspecified) | 4.04 | 4.17 | < 4.00 | < 4.00 | 4.02 | 4.21 | < 4.00 | 4.27 | 16 µg/mL | > 3.2 µg/mL | > 3.2 µg/mL | 15.5 µg/mL (≈ 41.1 µM) | > 3.2 µg/mL | > 3.2 µg/mL
15 | O=C(NO)NC(C(=O)Nc1ccccc1)c1ccccc1 (stereo unspecified) |  |  |  |  |  | < 3.70 |  |  |  |  |  |  |  | 
16 | O=C(NO)NC(C(=O)NCc1ccccc1)c1ccccc1 (stereo unspecified) |  |  |  |  |  | 4.77 |  |  |  |  |  |  |  | 
17 | CCC(C)C(NC(=O)n1nnc2ccccc21)C(=O)NC1CCCC1 (stereo unspecified) |  |  |  |  |  | 4.03 |  |  |  |  |  |  |  | 
18 | CCC(C)C(NC(=O)NO)C(=O)NC(c1ccccc1)c1ccccc1 (stereo unspecified) |  |  |  |  |  | 4.25 |  |  |  |  |  |  |  | 
